By Km is commonly meant the substrate concentration at which the rate is half of its maximum. As usually defined, the MIC is the least concentration at which growth counts as inhibited.

Three compounds from ChEMBL document CHEMBL1649159, “A redox basis for metronidazole resistance in Helicobacter pylori” (Antimicrob Agents Chemother, 2009) can be followed below.

In brackets after ≈: the same amount, converted by molar mass.

Data set [1] in a line: Drug activation in metronidazole-susceptible Helicobacter pylori 10593/2 lysate.
Data set [2] can be described thus: Drug activation in metronidazole-susceptible Helicobacter pylori RIG 117 J0 lysate.
A short description of data set [3]: Drug activation in metronidazole-susceptible Helicobacter pylori CAS 015 J0 lysate.
Data set [4] is described as follows: Drug activation in metronidazole-susceptible Helicobacter pylori HER 126 V1 lysate.
Data set [5] is described as follows: Drug activation in metronidazole-resistant Helicobacter pylori 10593a/2 lysate.
A short description of data set [6]: Drug activation in metronidazole-resistant Helicobacter pylori RIG 117 J56 lysate.
Data set [7] in a line: Drug activation in metronidazole-resistant Helicobacter pylori CAS 015 J56 lysate harboring rdxA L132stop and frxA L39stop mutant genes. Type of data set: organism-based.
The nature of data set [8]: Drug activation in metronidazole-resistant Helicobacter pylori HER 126 V4 lysate.
The test system of data set [9] is Helicobacter pylori. Briefly: Antimicrobial activity against Helicobacter pylori 10593/2 by Etest. The data set is classed as functional. Summed up: (§1)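 Metronidazole susceptibility by Etest, repeated in triplicate, on clinical matched-pair isolates collected after failed metronidazole treatment. Strains were grown at 37°C either microaerobically (5% CO2, 5% O2, 90% N2) or aerobically (5% CO2 in air). Isolates were called resistant above a threshold of 8 µg ml–1.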

For data set [10], the system named is Helicobacter pylori. Briefly: Antimicrobial activity against Helicobacter pylori RIG 117 J0 by Etest. The data set is classed as functional. Summed up:
(§2)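 Etest MIC determination, repeated in triplicate. Strains were grown at 37°C, either aerobically (5% CO2 in air) or microaerobically (5% CO2, 5% O2, 90% N2). Strains were classed as susceptible or resistant using a resistance threshold of 8 µg ml–1, following clinical practice.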

The subject of data set [11] is Helicobacter pylori. Briefly: Antimicrobial activity against Helicobacter pylori CAS 015 J0 by Etest. Type of data set: functional. Summed up:
as §2

Data set [12] deals with Helicobacter pylori. The data set can be described thus: Antimicrobial activity against Helicobacter pylori HER 126 V1 by Etest. Type of data set: functional. The method, boiled down:
as §1

Data set [13] deals with Helicobacter pylori. Briefly: Antimicrobial activity against compound-resistant Helicobacter pylori 10593a/2 harboring rdxA C177stop mutant gene by Etest. Type of data set: functional. The method, boiled down: as §1
The test system of data set [14] is Helicobacter pylori. The data set can be described thus: Antimicrobial activity against compound-resistant Helicobacter pylori RIG 117 J56 harboring rdxA R16C and frxA A40stop mutant genes by Etest. Type of data set: functional. Summed up: as §1
In data set [15] the test system is Helicobacter pylori. Briefly: Antimicrobial activity against compound-resistant Helicobacter pylori CAS 015 J56 harboring rdxA L132stop and frxA L39stop mutant genes by Etest. Type of data set: functional. Summed up: as §1
Data set [16] deals with Helicobacter pylori. The data set can be described thus: Antimicrobial activity against compound-resistant Helicobacter pylori HER 126 V4 by Etest. The data set is classed as functional. The method, boiled down: as §1
Data set [17] concerns Helicobacter pylori. Briefly: Prodrug activation in Helicobacter pylori 10593/2 lysate assessed as compound reduction under oxygenated microaerobic condition per mg of protein. The method, boiled down: (§3)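 Lysates of H. pylori strains grown at 37°C, either aerobically (5% CO2 in air) or microaerobically (5% CO2, 5% O2, 90% N2), with Mtr and NADH as substrates for reduction activity. Some lysate samples were argon-treated to displace oxygen. Protein content was measured by bicinchoninic acid microtiter assay.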

Data set [18] has as its system Helicobacter pylori. Briefly: Prodrug activation in Helicobacter pylori 10593/2 lysate assessed as compound reduction under argonized microaerobic condition per mg of protein. Summed up: (§4)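 Metronidazole reduction was measured in lysate suspensions with Mtr and NADH as substrates. Cells were grown at 37°C either aerobically (5% CO2 in air) or microaerobically (5% CO2, 5% O2, 90% N2). Lysate samples were either argon-treated to displace oxygen or left untreated. Rates were expressed per mg protein, with protein determined by the bicinchoninic acid method.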

For data set [19], the system named is Helicobacter pylori. The data set can be described thus: Prodrug activation in Helicobacter pylori 10593/2 lysate assessed as compound reduction under oxygenated aerobic condition per mg of protein. The method, boiled down:
as §3

The subject of data set [20] is Helicobacter pylori. The data set can be described thus: Prodrug activation in Helicobacter pylori 10593/2 lysate assessed as compound reduction under argonized aerobic condition per mg of protein. The method, boiled down: as §4
For data set [21], the system named is Helicobacter pylori. The data set can be described thus: Prodrug activation in Helicobacter pylori RIG 117 J0 lysate assessed as compound reduction under oxygenated microaerobic condition per mg of protein. Summed up:
as §3

Data set [22] relates to Helicobacter pylori. The data set can be described thus: Prodrug activation in Helicobacter pylori RIG 117 J0 lysate assessed as compound reduction under argonized microaerobic condition per mg of protein. Summed up:
as §4

In data set [23] the test system is Helicobacter pylori. The data set can be described thus: Prodrug activation in Helicobacter pylori RIG 117 J0 lysate assessed as compound reduction under oxygenated aerobic condition per mg of protein. Conditions: in vivo. The method, boiled down: as §4
The test system of data set [24] is Helicobacter pylori. The data set can be described thus: Prodrug activation in Helicobacter pylori RIG 117 J0 lysate assessed as compound reduction under argonized aerobic condition per mg of protein. To be noted: in vivo. The method, boiled down: as §4
Data set [25] concerns Helicobacter pylori. The data set can be described thus: Prodrug activation in Helicobacter pylori CAS 015 J0 lysate assessed as compound reduction under oxygenated microaerobic condition per mg of protein. Summed up:
as §3

The subject of data set [26] is Helicobacter pylori. Briefly: Prodrug activation in Helicobacter pylori CAS 015 J0 lysate assessed as compound reduction under argonized microaerobic condition per mg of protein. The method, boiled down:
as §4

The subject of data set [27] is Helicobacter pylori. Briefly: Prodrug activation in Helicobacter pylori CAS 015 J0 lysate assessed as compound reduction under oxygenated aerobic condition per mg of protein. Summed up: as §3
Data set [28] relates to Helicobacter pylori. Briefly: Prodrug activation in Helicobacter pylori CAS 015 J0 lysate assessed as compound reduction under argonized aerobic condition per mg of protein. The method, boiled down: as §4
Data set [29] deals with Helicobacter pylori. Briefly: Prodrug activation in Helicobacter pylori HER 126 V1 lysate assessed as compound reduction under oxygenated microaerobic condition per mg of protein. Conditions: in vivo. Summed up:
as §4

The test system of data set [30] is Helicobacter pylori. The data set can be described thus: Prodrug activation in Helicobacter pylori HER 126 V1 lysate assessed as compound reduction under argonized microaerobic condition per mg of protein. Summed up:
as §3

The subject of data set [31] is Helicobacter pylori. Briefly: Prodrug activation in Helicobacter pylori HER 126 V1 lysate assessed as compound reduction under oxygenated aerobic condition per mg of protein. Conditions: in vivo. Summed up: as §4
For data set [32], the system named is Helicobacter pylori. Briefly: Prodrug activation in Helicobacter pylori HER 126 V1 lysate assessed as compound reduction under argonized aerobic condition per mg of protein. Summed up:
as §4

Data set [33] concerns Helicobacter pylori. The data set can be described thus: Prodrug activation in Helicobacter pylori 10593a/2 lysate harboring rdxA C177stop mutant gene assessed as compound reduction under oxygenated microaerobic condition per mg of protein. Summed up:
as §3

Data set [34] has as its system Helicobacter pylori. Briefly: Prodrug activation in compound-resistant Helicobacter pylori 10593a/2 lysate harboring rdxA C177stop mutant gene assessed as compound reduction under argonized microaerobic condition per mg of protein. Summed up:
as §3

For data set [35], the system named is Helicobacter pylori. The data set can be described thus: Prodrug activation in compound-resistant Helicobacter pylori 10593a/2 lysate harboring rdxA C177stop mutant gene assessed as compound reduction under oxygenated aerobic condition per mg of protein. Summed up: as §3
Data set [36] concerns Helicobacter pylori. Briefly: Prodrug activation in compound-resistant Helicobacter pylori RIG 117 J56 lysate harboring rdxA R16C and frxA A40stop mutant genes assessed as compound reduction under oxygenated microaerobic condition per mg of protein. To be noted: in vivo. Type of data set: organism-based. The method, boiled down: as §3
Data set [37] concerns Helicobacter pylori. Briefly: Prodrug activation in compound-resistant Helicobacter pylori CAS 015 J56 lysate harboring rdxA L132stop and frxA L39stop mutant genes assessed as compound reduction under oxygenated microaerobic condition per mg of protein. Summed up:
as §3

The subject of data set [38] is Helicobacter pylori. Briefly: Prodrug activation in compound-resistant Helicobacter pylori CAS 015 J56 lysate harboring rdxA L132stop and frxA L39stop mutant genes assessed as compound reduction under oxygenated aerobic condition per mg of protein. Summed up:
as §3

Data set [39] relates to Helicobacter pylori. The data set can be described thus: Prodrug activation in compound-resistant Helicobacter pylori HER 126 V4 lysate assessed as compound reduction under oxygenated microaerobic condition per mg of protein. Conditions: in vivo. Summed up: as §3
Data set [40] concerns Helicobacter pylori. The data set can be described thus: Prodrug activation in compound-resistant Helicobacter pylori HER 126 V4 lysate assessed as compound reduction under argonized microaerobic condition per mg of protein. The method, boiled down: as §3

Take `Cc1cc2nc3c(=O)[nH]c(=O)nc-3n(C[C@H](O)[C@H](O)[C@H](O)COP(=O)(O)OP(=O)(O)OC[C@H]3O[C@@H](n4cnc5c(N)ncnc54)[C@H](O)[C@@H]3O)c2cc1C` [FLAVIN ADENIN DINUCLEOTIDE]: the Km in data set [1] was determined as 2.1 µM; in data set [2], 95 µM; in [3] it was 2.4 µM; in data set [4], 6 µM; in data set [5], 5 µM; in data set [6], 11 µM. For the same compound, the Michaelis constant (Km) in data set [7] came to 24 µM; in data set [8] it was 17 µM.

Turning to `Cc1ncc([N+](=O)[O-])n1CCO` [METRONIDAZOLE], the MIC was found to be 2 µg/mL (≈ 11.7 µM) in data set [9]; 4 µg/mL (≈ 23.4 µM) in data set [10]; 4 µg/mL (≈ 23.4 µM) in data set [11]; 2 µg/mL (≈ 11.7 µM) in data set [12]; 64 µg/mL (≈ 374 µM) in [13]; 32 µg/mL (≈ 187 µM) in data set [14]. Further, the MIC amounted to 32 µg/mL (≈ 187 µM) in data set [15] and 64 µg/mL (≈ 374 µM) in [16]. The Activity is listed as 14 nmol/min in data set [17]; 32 nmol/min in [18]; 16 nmol/min in data set [19]; 36 nmol/min in [20]; 19 nmol/min in data set [21]; 32 nmol/min in [22]. Further, the Activity is given as 27 nmol/min in data set [23]; 33 nmol/min in data set [24]; 15 nmol/min in data set [25]; 29 nmol/min in data set [26]; 18 nmol/min in [27]; 31 nmol/min in data set [28]. Further, the Activity in data set [29] came out at 18 nmol/min; in data set [30], 20 nmol/min; in data set [31] it was 22 nmol/min; in data set [32] it was 25 nmol/min; in data set [33], 9 nmol/min; in data set [34] it was 13 nmol/min. The Activity in data set [35] was 10 nmol/min; in [36], 13 nmol/min; in data set [37] it was 9 nmol/min; in data set [38], 13 nmol/min; in data set [39], 10 nmol/min; in data set [40] it was 11 nmol/min.

For `NC(=O)N/N=C/c1ccc([N+](=O)[O-])o1` [NITROFURAZONE], the Michaelis-Menten constant (Km) turned out to be 2.8 µM in data set [1]; 8.1 µM in [2]; 8.8 µM in data set [3]; 13.1 µM in data set [4]; 6 µM in data set [5]; 8.5 µM in [6]. Moreover, the results for the Km in data set [7] and in data set [8] were 3.3 µM and 6.8 µM, respectively.
